# Published values collected from several papers.
# HDAC6: Protein deacetylase HDAC6 (HDAC6, Homo sapiens, UniProt Q9UBN7)
# F2: Prothrombin (F2, Homo sapiens, UniProt P00734)
# MEP1B: Meprin A subunit beta (MEP1B, Homo sapiens, UniProt Q16820)
# KCNK18: Potassium channel subfamily K member 18 (KCNK18, Homo sapiens, UniProt Q7Z418)
# GRM7: Metabotropic glutamate receptor 7 (GRM7, Homo sapiens, UniProt Q14831)
# CDK7 with cyclin H: Cyclin-dependent kinase 7, with cyclin H (CDK7, Homo sapiens, UniProt P50613)
# PDE4D: 3',5'-cyclic-AMP phosphodiesterase 4D (PDE4D, Homo sapiens, UniProt Q08499)
# Dihydroorotate dehydrogenase, mitochondrial, putative: Dihydroorotate dehydrogenase, mitochondrial, putative (Plasmodium vivax, UniProt A5K1N1)
Structure (SMILES),target,test,setting,IC50 [nM]
CCCC[C@H](NC(=O)[C@H](C)c1c(C)[nH]c2ccc(O)cc12)c1ncc(-c2cc3ccccc3nc2OC)[nH]1,HDAC6,"enzyme activity, inhibitor",,> 45000
CNCCCOc1cc2nc(N3CCCN(C)CC3)nc(NC3CCN(C)CC3)c2cc1OC,"Histone-lysine N-methyltransferase EHMT2 (EHMT2, Homo sapiens, UniProt Q96KQ7)","enzyme activity, inhibitor",,45
COc1cc(/C=N/n2c(C)nc3ccc(C)cc3c2=O)cc([N+](=O)[O-])c1O,F2,"enzyme activity, inhibitor",,210000
O=C(CCN(Cc1ccncc1)Cc1ccc2c(c1)OCO2)NO,MEP1B,"enzyme activity, inhibitor",,8180
COC(=O)C1=C(C)NC(C)=C(C(=O)OCCN(C)Cc2ccccc2)C1c1cccc([N+](=O)[O-])c1 (stereo not drawn),KCNK18,"ion flux, inhibitor",,21900
COc1ccc2c(Oc3ccc4c(C(=O)Nc5ccccc5N)cccc4c3)ccnc2c1,"Potassium/sodium hyperpolarization-activated cyclic nucleotide-gated channel 4 (HCN4, Homo sapiens, UniProt Q9Y3Q4)","ion current, inhibitor",,> 10000
COc1ccc(-c2nsc(NC(=O)[C@@H]3C[C@H]3C)c2C)cc1,GRM7,"calcium signal, antagonist",,> 12500
COc1cc(/C=N/n2c(C)nc3ccc(Br)cc3c2=O)ccc1O,F2,"enzyme activity, inhibitor",,42500
CCCON(Cc1ccc(C(=O)NO)cc1)C(=O)Nc1ccccc1,HDAC6,"enzyme activity, inhibitor, fluorescence",,20
Cc1nc2ccccc2n1Cc1c(F)c(F)c(C(=O)NO)c(F)c1F,HDAC6,"enzyme activity, inhibitor",,3500
COc1c(C(=O)/C=C(\O)c2ccccc2)ccc2occc12,CDK7 with cyclin H,"enzyme activity, inhibitor, ADP detection",,> 100000
CC/C=C\C/C=C\C/C=C\C/C=C\C/C=C\CCCC(=O)O,"DNA-directed DNA polymerase (Enterobacteria phage T4, UniProt P04415)","enzyme activity, inhibitor",,> 100000
COc1ccc(C2=NN(C3CCCCCC3)C(=O)[C@@H]3CC=CC[C@H]23)cc1-c1ccc(C(N)=O)cc1 (relative stereo),PDE4D,"enzyme activity, inhibitor",,126
COCCOC(=O)C1=C(C)NC(C)=C(C(=O)OC(C)C)C1c1cccc([N+](=O)[O-])c1 (stereo not drawn),"Potassium channel subfamily K member 9 (KCNK9, Homo sapiens, UniProt Q9NPC2)","ion flux, inhibitor",,> 30000
CC(C)(C)n1nc(-c2cnc3cc(OC4CC4)ccc3c2)c(C(N)=O)c1N,"Mitogen-activated protein kinase 1 (MAPK1, Homo sapiens, UniProt P28482)",cell-free assay,,> 10000
CC(C)Cc1ncc(Cc2ccc(O)cc2)[nH]c1=O,"Calpain-1 catalytic subunit (CAPN1, Homo sapiens, UniProt P07384)","enzyme activity, inhibitor",,3900
COc1cc(/C=C2\SC(=O)NC2=O)cc(F)c1OCCNc1nc2c(cnn2C2CCCC2)c(=O)[nH]1,PDE4D,"enzyme activity, inhibitor",,765
Cc1nc(Nc2ccc(C)c(Cl)c2)c2c(C)noc2n1,"Dihydroorotate dehydrogenase, mitochondrial, putative","enzyme activity, inhibitor, absorbance",,260
COc1ccc(-c2noc(-c3cc(Cl)c(F)cc3-n3cncn3)n2)cc1OC,GRM7,"calcium signal, antagonist",,> 30000
Cc1nc2ccc(Cl)cc2c(=O)n1NC(=O)CCl,F2,"enzyme activity, inhibitor",,83900
N#Cc1nc(NCc2cccc(-c3cn(S(=O)(=O)c4ccccc4)c4ccccc34)c2)c2ncn(CCCO)c2n1,"Cathepsin B-like cysteine protease (Trypanosoma brucei, UniProt Q6R7Z5)","enzyme activity, inhibitor",,> 15000
CC[C@@H](C(=O)Nc1ccc(C(N)=O)c(F)c1)n1cc(OC)c(-c2cc(Cl)ccc2-n2cc(C(F)(F)F)nn2)cc1=O,F2,"enzyme activity, inhibitor",,6600
CCOC(=O)C1=C(C)NC(C)=C(C(=O)OC)C1c1cccc([N+](=O)[O-])c1 (stereo not drawn),KCNK18,"ion flux, inhibitor",,19800
COc1ccc(-c2nnc(-c3cc(OC(F)(F)F)ccc3-n3ccnc3)o2)cc1OC,GRM7,"calcium signal, antagonist",,600
CN(C)C/C=C/C(=O)Nc1ccc(C(=O)N2CC[C@@H](Nc3ncc(Cl)c(-c4c[nH]c5ccccc45)n3)C2)cc1,CDK7 with cyclin H,"enzyme activity, inhibitor, FRET",,6.33
COc1cc(/C=N/n2c(C)nc3ccc(Br)cc3c2=O)ccc1OCc1ccc(Cl)cc1,F2,"enzyme activity, inhibitor",,44900
CC(C)C[C@H](NC(=O)[C@H](CCC(=O)O)NC(=O)[C@@H](NC(=O)[C@H](CO)NC(=O)[C@H](CCCCN)NC(=O)[C@H](CCC(N)=O)NC(=O)[C@H](Cc1ccc(O)cc1)NC(=O)[C@H](CCCNC(=N)N)NC(=O)[C@@H](N)CCCNC(=N)N)[C@@H](C)O)C(=O)O,"Antigen peptide transporter 1/Antigen peptide transporter 2 (Homo sapiens, UniProt Q03518+Q03519)",ligand displacement,,100
Cc1ccc(-c2ccc(O)cc2)c(C(=C2C=CC(=O)C=C2)c2ccc(O)cc2)c1C#Cc1ccc(O)cc1,PDE4D,"enzyme activity, inhibitor",,175
O=c1cc(-c2ccc3c(c2)OCO3)oc2c1ccc1occc12,CDK7 with cyclin H,"enzyme activity, inhibitor, ADP detection",,> 100000
CN(C)CC#Cc1ccc2[nH]c3c(c2c1)-c1nc(N)ncc1CCC3,"Cyclin-dependent kinase 7 (CDK7, Homo sapiens, UniProt P50613)","enzyme activity, inhibitor, radiometric",,> 10000
O=C(CCN(Cc1ccc2c(c1)OCO2)Cc1ccc(Cl)c(O)c1F)NO,MEP1B,"enzyme activity, inhibitor",,146
COc1ccc2cc(/C=N/n3c(C)nc4ccc(Br)cc4c3=O)ccc2c1,F2,"enzyme activity, inhibitor",,51900
CC(C)n1c(/C=C/C(O)CC(O)CC(=O)O)c(-c2ccc(F)cc2)c2ccccc21 (stereo not drawn),"3-hydroxy-3-methylglutaryl-coenzyme A reductase (HMGCR, Homo sapiens, UniProt P04035)","enzyme activity, inhibitor, absorbance",,173
O=C(CCN(Cc1ccncc1)Cc1ccc(Cl)c(O)c1F)NO,MEP1B,"enzyme activity, inhibitor",,703
Cc1nc(Nc2ccc(S(F)(F)(F)(F)F)cc2)c2c(C(F)(F)F)noc2n1,"Dihydroorotate dehydrogenase, mitochondrial, putative","enzyme activity, inhibitor, absorbance",,66
O=C(NO)c1ccc(Cn2c(C(F)(F)F)nc3ccccc32)cc1,HDAC6,"enzyme activity, inhibitor",,10
COc1cc(N2CCN(C)CC2)ccc1Nc1ncc2c(n1)N(C)c1ccccc1C(=O)N2,"Mitogen-activated protein kinase 7 (MAPK7, Homo sapiens, UniProt Q13164)","enzyme activity, inhibitor, radiometric",,1200
CN1CCN(c2ccc(Nc3ncc4cc(C#N)c(=O)n(C5CCCC5)c4n3)cc2)CC1,"Dual specificity protein kinase TTK (TTK, Homo sapiens, UniProt P33981)","enzyme activity, inhibitor",,66.8
O=C(Nc1cccnc1)N1CCC(Cc2cccc(Oc3ccc(C(F)(F)F)cn3)c2)CC1,"Liver carboxylesterase 1 (CES1, Homo sapiens, UniProt P23141)","enzyme activity, inhibitor",,> 10000
CNC(=O)[C@H](Cc1ccccc1)NC(=O)[C@H](CC(C)C)[C@H](CSc1cccs1)C(=O)NO,"Disintegrin and metalloproteinase domain-containing protein 8 (Homo sapiens, UniProt P78325)","enzyme activity, inhibitor, fluorescence",,46
O=C(N[C@@H](Cc1c[nH]c2ccccc12)C(=O)O)c1ccc(Cl)cc1,"Free fatty acid receptor 3 (FFAR3, Homo sapiens, UniProt O14843)","GTPγS binding, antagonist",cell membranes,> 31600
CC[C@H](C)[C@H](NC(C)=O)C(=O)N[C@@H](CCC(=O)O)C(=O)N[C@H](C(=O)N[C@H](C=O)CC(=O)O)[C@@H](C)O,"Caspase-10 (CASP10, Homo sapiens, UniProt Q92851)","enzyme activity, inhibitor",,12.5
